From ChEMBL document CHEMBL2390884, “Design, synthesis and antiproliferative activity studies of novel 1,2,3-triazole-dithiocarbamate-urea hybrids” (Eur J Med Chem, 2013)
The source made the active and inactive calls. The rule behind the calls is not given here.

Tests used:
MCF7 = assay: Cytotoxicity against human MCF7 cells after 72 hrs by MTT assay; assay type: functional, cell-based; settings: MCF7, 72 h
[1] = Cytotoxicity against human EC9706 cells after 72 hrs by MTT assay; assay type: functional, cell-based; settings: EC9706, 72 h
SMMC-7721 = assay: Cytotoxicity against human SMMC7721 cells after 72 hrs by MTT assay; assay type: functional, cell-based; settings: SMMC-7721, 72 h
MGC-803 [2] = assay: Cytotoxicity against human MGC803 cells after 72 hrs by MTT assay; assay type: functional, cell-based; settings: MGC-803, 72 h
MGC-803 [3] = assay: Cell cycle arrest in human MGC803 cells assessed as accumulation at S phase at 0.25 uM after 12 hrs by propidium iodide staining-based flow cytometry; assay type: functional
Procedure, shortened: (§1)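 Exponentially growing MGC-803 cells (5×10^5) treated at 0, 0.25, 0.5 or 1.0 µmol/L for 12 or 24 h; cells collected, fixed in ice-cold 70% ethanol, treated with buffer containing RNAse A and 0.1% Triton X-100, stained with PI; DNA content analysed by flow cytometry to give percentages of cells in G1, S and G2/M phases.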

MGC-803 [4] = assay: Cell cycle arrest in human MGC803 cells assessed as accumulation at G2/M phase after 12 to 24 hrs by propidium iodide staining-based flow cytometry; assay type: functional; procedure, shortened: as §1
MGC-803 [5] = assay: Cell cycle arrest in human MGC803 cells assessed as accumulation at G2/M phase at 0.5 uM after 12 hrs by propidium iodide staining-based flow cytometry; assay type: functional; procedure, shortened: as §1
MGC-803 [6] = assay: Cell cycle arrest in human MGC803 cells assessed as accumulation at S phase at 0.25 uM after 24 hrs by propidium iodide staining-based flow cytometry; assay type: functional; procedure, shortened: as §1
MGC-803 [7] = assay: Induction of apoptosis in human MGC803 cells assessed as nuclear shrinkage at 0.25 to 1 uM after 12 hrs by Hoechst 33258 staining-based fluorescence microscopy; assay type: functional, cell-based
Procedure, shortened: (§2)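 MGC-803 cells seeded at 8×10^3 cells/well, treated 12 h at 0, 0.25, 0.5 or 1.0 µmol/L; cells collected, fixed, stained 20 min with Hoechst 33258, washed with PBS; nuclear shrinkage, chromatin condensation, intense fluorescence and fragmentation scored by fluorescence microscopy.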

MGC-803 [8] = assay: Cell cycle arrest in human MGC803 cells assessed as accumulation at G0/G1 phase at 1 uM after 24 hrs by propidium iodide staining-based flow cytometry; assay type: functional; procedure, shortened: as §1
MGC-803 [9] = assay: Cell cycle arrest in human MGC803 cells assessed as accumulation at G0/G1 phase at 0.5 uM after 12 hrs by propidium iodide staining-based flow cytometry; assay type: functional; procedure, shortened: as §1
MGC-803 [10] = assay: Cell cycle arrest in human MGC803 cells assessed as accumulation at G0/G1 phase at 0.5 uM after 24 hrs by propidium iodide staining-based flow cytometry; assay type: functional; procedure, shortened: as §1
MGC-803 [11] = assay: Cell cycle arrest in human MGC803 cells assessed as reduction in G1 phase accumulation at 0.25 to 1 uM by propidium iodide staining-based flow cytometry; assay type: functional; settings: TDE = time-dependent effect; procedure, shortened: as §1
MGC-803 [12] = assay: Cell cycle arrest in human MGC803 cells assessed as accumulation at G2/M phase at 0.25 uM after 12 hrs by propidium iodide staining-based flow cytometry; assay type: functional; procedure, shortened: as §1
MGC-803 [13] = assay: Cell cycle arrest in human MGC803 cells assessed as accumulation at G2/M phase at 0.25 uM after 24 hrs by propidium iodide staining-based flow cytometry; assay type: functional; procedure, shortened: as §1
MGC-803 [14] = assay: Cell cycle arrest in human MGC803 cells assessed as accumulation at S phase at 0.5 uM after 12 hrs by propidium iodide staining-based flow cytometry; assay type: functional; procedure, shortened: as §1
MGC-803 [15] = assay: Induction of apoptosis in human MGC803 cells assessed as chromatin condensation at 0.25 to 1 uM after 12 hrs by Hoechst 33258 staining-based fluorescence microscopy; assay type: functional, cell-based; procedure, shortened: as §2
MGC-803 [16] = assay: Cell cycle arrest in human MGC803 cells assessed as reduction in S phase accumulation after 12 to 24 hrs by propidium iodide staining-based flow cytometry; assay type: functional; procedure, shortened: as §1
MGC-803 [17] = assay: Cell cycle arrest in human MGC803 cells assessed as accumulation at G2/M phase at 0.5 uM after 24 hrs by propidium iodide staining-based flow cytometry; assay type: functional; procedure, shortened: as §1
MGC-803 [18] = assay: Cell cycle arrest in human MGC803 cells assessed as accumulation at G0/G1 phase at 0.25 uM after 24 hrs by propidium iodide staining-based flow cytometry; assay type: functional; procedure, shortened: as §1
MGC-803 [19] = assay: Cell cycle arrest in human MGC803 cells assessed as accumulation at S phase at 0.5 uM after 24 hrs by propidium iodide staining-based flow cytometry; assay type: functional; procedure, shortened: as §1
MGC-803 [20] = assay: Cell cycle arrest in human MGC803 cells assessed as accumulation at G2/M phase at 1 uM after 24 hrs by propidium iodide staining-based flow cytometry; assay type: functional; procedure, shortened: as §1
MGC-803 [21] = assay: Cell cycle arrest in human MGC803 cells assessed as accumulation at G2/M phase at 0.25 to 1 uM by propidium iodide staining-based flow cytometry; assay type: functional; settings: TDE = time-dependent effect; procedure, shortened: as §1
MGC-803 [22] = assay: Cell cycle arrest in human MGC803 cells assessed as accumulation at G0/G1 phase at 0.25 uM after 12 hrs by propidium iodide staining-based flow cytometry; assay type: functional; procedure, shortened: as §1
HEK293 = assay: Cytotoxicity against human HEK293 cells up to 55 uM after 72 hrs by MTT assay; assay type: cell-based; settings: hek293, 72 h
Procedure, shortened: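 HEK293 cells seeded at 5×10^3 per well, grown 24 h at 37°C, then medium replaced with compound-containing medium over a concentration range; 72 h exposure; MTT (5 mg/mL stock) added for 4 h at 37°C, formazan dissolved in DMSO, absorbance read at 570 nm. Triplicate per concentration, experiment repeated three times.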

MGC-803 [23] = assay: Cell cycle arrest in human MGC803 cells assessed as accumulation at G2/M phase at 1 uM after 12 hrs by propidium iodide staining-based flow cytometry; assay type: functional; procedure, shortened: as §1
MGC-803 [24] = assay: Cell cycle arrest in human MGC803 cells assessed as reduction in G1 phase accumulation after 12 to 24 hrs by propidium iodide staining-based flow cytometry; assay type: functional; procedure, shortened: as §1
MGC-803 [25] = assay: Cell cycle arrest in human MGC803 cells assessed as accumulation at G0/G1 phase at 1 uM after 12 hrs by propidium iodide staining-based flow cytometry; assay type: functional; procedure, shortened: as §1
MGC-803 [26] = assay: Cell cycle arrest in human MGC803 cells assessed as accumulation at S phase at 1 uM after 12 hrs by propidium iodide staining-based flow cytometry; assay type: functional; procedure, shortened: as §1
MGC-803 [27] = assay: Cell cycle arrest in human MGC803 cells assessed as reduction in S phase accumulation at 0.25 to 1 uM by propidium iodide staining-based flow cytometry; assay type: functional; settings: TDE = time-dependent effect; procedure, shortened: as §1
MGC-803 [28] = assay: Cell cycle arrest in human MGC803 cells assessed as accumulation at S phase at 1 uM after 24 hrs by propidium iodide staining-based flow cytometry; assay type: functional; procedure, shortened: as §1
MGC-803 [29] = assay: Induction of apoptosis in human MGC803 cells assessed as nuclear fragmentation at 0.25 to 1 uM after 12 hrs by Hoechst 33258 staining-based fluorescence microscopy; assay type: functional, cell-based; procedure, shortened: as §2

`CCNC(=O)N1CCN(C(=S)SCc2cn(Cc3ccc(F)cc3)nn2)CC1` gave an IC50 (MCF7) of 3.66 µM, an IC50 [1] of 27.8 µM and an IC50 (SMMC-7721) of 44.4 µM. For the same molecule, the IC50 (MGC-803 [2]) was 2.17 µM.

`COc1ccc(Cn2cc(CSC(=S)N3CCN(C(N)=O)CC3)nn2)cc1` gave an IC50 (MCF7) of over 128 µM, an IC50 [1] of over 128 µM and an IC50 (SMMC-7721) of over 128 µM. For the same molecule, the IC50 (MGC-803 [2]) was over 128 µM.

Molecule `NC(=O)N1CCN(C(=S)SCc2cn(Cc3ccccc3F)nn2)CC1` has an IC50 (MCF7) of over 128 µM, an IC50 [1] of 43.1 µM and an IC50 (SMMC-7721) of over 128 µM. For the same molecule, the IC50 (MGC-803 [2]) was 11.3 µM.

Molecule `Cc1ccc(Cn2cc(CSC(=S)N3CCN(C(N)=O)CC3)nn2)cc1` has an IC50 (MCF7) of over 128 µM, an IC50 [1] of over 128 µM and an IC50 (SMMC-7721) of over 128 µM. For the same molecule, the IC50 (MGC-803 [2]) was 29.9 µM.

`CCN(C)C(=O)N1CCN(C(=S)SCc2cn(Cc3ccc(OC)cc3)nn2)CC1` showed an IC50 (MCF7) of 21.4 µM, an IC50 [1] of over 128 µM and an IC50 (SMMC-7721) of over 128 µM. It also gave an IC50 (MGC-803 [2]) of 87.9 µM.

For `CCNC(=O)N1CCN(C(=S)SCc2cn(Cc3ccccc3F)nn2)CC1`, the IC50 (MCF7) was 5.76 µM, the IC50 [1] was 23.7 µM and the IC50 (SMMC-7721) was over 128 µM. For the same molecule, the IC50 (MGC-803 [2]) was 2.83 µM.

`COc1ccc(Cn2cc(CSC(=S)N3CCN(C(=O)NC(C)C)CC3)nn2)cc1` gave an IC50 (MCF7) of 19.6 µM, an IC50 [1] of over 128 µM and an IC50 (SMMC-7721) of over 128 µM. For the same molecule, the IC50 (MGC-803 [2]) was 99.2 µM.

`CCN(C)C(=O)N1CCN(C(=S)SCc2cn(Cc3cc(OC)c(OC)c(OC)c3)nn2)CC1` showed an IC50 (MCF7) of 68.5 µM, an IC50 [1] of over 128 µM and an IC50 (SMMC-7721) of over 128 µM. For the same molecule, the IC50 (MGC-803 [2]) was 85.7 µM.

Work on `CCNC(=O)N1CCN(C(=S)SCc2cn(Cc3ccc(OC)cc3)nn2)CC1` yielded an IC50 (MCF7) of 97.6 µM, an IC50 [1] of over 128 µM and an IC50 (SMMC-7721) of over 128 µM. It also gave an IC50 (MGC-803 [2]) of over 128 µM.

`CCN(C)C(=O)N1CCN(C(=S)SCc2cn(Cc3ccc(Cl)cc3)nn2)CC1` gave an IC50 (MCF7) of 14.7 µM, an IC50 [1] of 17.7 µM and an IC50 (SMMC-7721) of 38.2 µM. It also gave an IC50 (MGC-803 [2]) of 4.32 µM.

Work on `O=C(NC1CCCCC1)N1CCN(C(=S)SCc2cn(Cc3ccc(F)cc3)nn2)CC1` yielded an IC50 (MCF7) of over 128 µM, an IC50 [1] of over 128 µM and an IC50 (SMMC-7721) of over 128 µM. For the same molecule, the IC50 (MGC-803 [2]) was over 128 µM.

`COc1cc(Cn2cc(CSC(=S)N3CCN(C(=O)NC(C)C)CC3)nn2)cc(OC)c1OC` gave an IC50 (MCF7) of over 128 µM, an IC50 [1] of over 128 µM and an IC50 (SMMC-7721) of over 128 µM. It also gave an IC50 (MGC-803 [2]) of over 128 µM.

`COc1cc(Cn2cc(CSC(=S)N3CCN(C(N)=O)CC3)nn2)cc(OC)c1OC` showed an IC50 (MCF7) of over 128 µM, an IC50 [1] of over 128 µM and an IC50 (SMMC-7721) of over 128 µM. The IC50 (MGC-803 [2]) was over 128 µM.

For `CC(C)NC(=O)N1CCN(C(=S)SCc2cn(Cc3ccccc3F)nn2)CC1`, the Activity (MGC-803 [3]) was 39.06%, the IC50 (MCF7) was 1.86 µM and the Activity (MGC-803 [4]) was “Dose-dependent effect”. For the same molecule, the Activity (MGC-803 [5]) was 50.35%, the Activity (MGC-803 [6]) was 35.96% and the Activity (MGC-803 [7]) was “Active”. The Activity (MGC-803 [8]) was 2.99%, the Activity (MGC-803 [9]) was 19.1% and the Activity (MGC-803 [10]) was 10.9%. The Activity (MGC-803 [11]) was “tde”, the Activity (MGC-803 [12]) was 21.86% and the Activity (MGC-803 [13]) was 32.93%. The Activity (MGC-803 [14]) was 26.26%, the Activity (MGC-803 [15]) was “Active” and the IC50 [1] was 20.8 µM. The IC50 (SMMC-7721) was 7.13 µM, the IC50 (MGC-803 [2]) was 1.62 µM and the Activity (MGC-803 [16]) was “Dose-dependent effect”. For the same molecule, the Activity (MGC-803 [17]) was 68.71%, the Activity (MGC-803 [18]) was 31.47% and the Activity (MGC-803 [19]) was 17.4%. For the same molecule, the Activity (MGC-803 [20]) was 74.95%, the Activity (MGC-803 [21]) was “tde” and the Activity (MGC-803 [22]) was 38.7%. The Activity (HEK293) was “Non-toxic”, the Activity (MGC-803 [23]) was 59.86% and the Activity (MGC-803 [24]) was “Dose-dependent effect”. For the same molecule, the Activity (MGC-803 [25]) was 6.02%, the Activity (MGC-803 [26]) was 39.11% and the Activity (MGC-803 [27]) was “tde”. For the same molecule, the Activity (MGC-803 [28]) was 15.66% and the Activity (MGC-803 [29]) was “Active”.
